Reference: ChEMBL document CHEMBL1139466, “Novel tetralone-derived retinoic acid metabolism blocking agents: synthesis and in vitro evaluation with liver microsomal and MCF-7 CYP26A1 cell assays” (J Med Chem, 2005)
Active and inactive are the calls of the source. No cut-off for these calls is given here.

Tested on: Liver microsomes
Assay: Inhibition of all-trans retinoic acid metabolism in rat liver microsomes
Format: functional, Microsome
Conditions: not given
Outline: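 Rat liver microsomes incubated with [11,12-3H]-atRA (diluted in unlabeled atRA), inhibitor in acetonitrile, NADPH and 50 mM phosphate buffer pH 7.4, duplicate tubes, 30 min at 37 °C with shaking. Extract evaporated and metabolites resolved by C18 radio-HPLC (acetonitrile/1% ammonium acetate/acetic acid 75:25:0.1). IC50 is the average of two experiments.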

Row | Structure (SMILES) | IC50
1 | COc1ccc2c(c1)CC/C(=C\c1cc(C(F)(F)F)ccc1C(F)(F)F)C2=O | > 20 µM
2 | CN(C)c1ccc(CC2CCc3cc(O)ccc3C2=O)cc1 (configuration not stated) | 1.2 µM
3 | COc1ccc2c(c1)CC/C(=C\c1ccccc1C)C2=O | > 20 µM
4 | O=C1c2ccc(O)cc2CCC1Cc1ccccc1-c1ccccc1 (configuration not stated) | 0.5 µM
5 | CC(=O)N1CCN(c2ccc(OCC3COC(Cn4ccnc4)(c4ccc(Cl)cc4Cl)O3)cc2)CC1 (configuration not stated) [KETOCONAZOLE] | 18 µM
6 | COc1ccc2c(c1)CCC(Cc1cc(C(F)(F)F)ccc1C(F)(F)F)C2=O (configuration not stated) | 18 µM
7 | CCC(CC)[C@H](c1ccc(Nc2nc3ccccc3s2)cc1)n1cncn1 | 9 µM
8 | CN(C)c1ccc(/C=C2\CCc3cc(O)ccc3C2=O)cc1 | > 20 µM
9 | COc1ccc2c(c1)CC/C(=C\c1ccccc1Br)C2=O | > 20 µM
10 | Nc1ccc(CC2CCc3cc(O)ccc3C2=O)cc1 (single isomer, unassigned; (+)) | 17.6 µM
11 | COc1ccc2c(c1)CCC(Cc1ccc(O)cc1)C2 (configuration not stated) | 2.2 µM
12 | COc1ccc2c(c1)CCC(Cc1ccc(O)cc1)C2=O (configuration not stated) | 0.4 µM
13 | O=C1c2ccc(O)cc2CCC1Cc1ccc(-c2ccccc2)cc1 (configuration not stated) | 0.8 µM
14 | O=C1/C(=C/c2ccccc2-c2ccccc2)CCc2cc(O)ccc21 | > 20 µM
15 | COc1ccc2c(c1)CC/C(=C\c1ccc(O)cc1)C2=O | > 20 µM
16 | O=C1/C(=C/c2ccccc2Br)CCc2cc(O)ccc21 | 2.4 µM
17 | Nc1ccc(CC2CCc3cc(O)ccc3C2=O)cc1 (single isomer, unassigned; (-)) | 10.2 µM
18 | COc1ccc2c(c1)CCC(Cc1ccccc1C)C2=O (configuration not stated) | 1.8 µM
19 | O=C1c2ccc(O)cc2CCC1Cc1ccc(O)cc1 (configuration not stated) | 1.5 µM
20 | O=C1/C(=C/c2ccc(-c3ccccc3)cc2)CCc2cc(O)ccc21 | > 20 µM
21 | O=C1/C(=C/c2ccc(O)cc2)CCc2cc(O)ccc21 | > 20 µM

Same assay, conditions: Microsome

Row | Structure (SMILES) | Activity
22 | Clc1cccc(C(c2ccc3[nH]cnc3c2)n2ccnc2)c1 (configuration not stated) | Active

Target: T1, Cytochrome P450 26A1 (Homo sapiens, UniProt O43174)
T1 sequence (O43174 whole entry): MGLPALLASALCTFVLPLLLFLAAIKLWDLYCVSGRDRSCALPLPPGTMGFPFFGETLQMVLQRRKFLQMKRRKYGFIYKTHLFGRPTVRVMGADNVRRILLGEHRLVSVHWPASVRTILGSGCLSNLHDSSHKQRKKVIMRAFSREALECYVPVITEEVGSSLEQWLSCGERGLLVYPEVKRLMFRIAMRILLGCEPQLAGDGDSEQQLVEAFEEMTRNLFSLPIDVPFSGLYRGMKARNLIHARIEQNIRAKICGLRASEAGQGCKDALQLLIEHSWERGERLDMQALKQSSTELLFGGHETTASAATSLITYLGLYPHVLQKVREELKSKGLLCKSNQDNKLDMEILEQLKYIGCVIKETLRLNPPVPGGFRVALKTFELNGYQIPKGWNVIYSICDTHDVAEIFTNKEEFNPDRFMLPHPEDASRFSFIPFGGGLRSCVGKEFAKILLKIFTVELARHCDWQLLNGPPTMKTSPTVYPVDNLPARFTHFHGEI
Assay: Inhibition of CYP26A1 in human MCF7 cells assessed as all-trans retinoic acid metabolism
Format: ADME, cell-based
Conditions: not given
Outline: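 Seeded 2.5 × 10^5 per well and allowed 24 h to adhere, then washed with PBS. Fresh medium with inhibitor in acetonitrile plus atRA (final 1 × 10^-7 M, 0.1 μCi [3H]-atRA), 9 h at 37 °C in the dark, duplicate. Stopped with 1% acetic acid. Metabolites separated by radio-HPLC on C18. IC50 is the average of two experiments.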

Row | Structure (SMILES) | IC50
23 | COc1ccc2c(c1)CC/C(=C\c1cc(C(F)(F)F)ccc1C(F)(F)F)C2=O | 50 µM
24 | CN(C)c1ccc(CC2CCc3cc(O)ccc3C2=O)cc1 (configuration not stated) | 25 µM
25 | COc1ccc2c(c1)CC/C(=C\c1ccccc1C)C2=O | 20 µM
26 | O=C1c2ccc(O)cc2CCC1Cc1ccccc1-c1ccccc1 (configuration not stated) | 10 µM
27 | COc1ccc2c(c1)CCC(Cc1cc(C(F)(F)F)ccc1C(F)(F)F)C2=O (configuration not stated) | 50 µM
28 | CCC(CC)[C@H](c1ccc(Nc2nc3ccccc3s2)cc1)n1cncn1 | 0.005 µM
29 | CN(C)c1ccc(/C=C2\CCc3cc(O)ccc3C2=O)cc1 | 50 µM
30 | COc1ccc2c(c1)CC/C(=C\c1ccccc1Br)C2=O | 9 µM
31 | Nc1ccc(CC2CCc3cc(O)ccc3C2=O)cc1 (single isomer, unassigned; (+)) | 43 µM
32 | COc1ccc2c(c1)CCC(Cc1ccc(O)cc1)C2 (configuration not stated) | 25 µM
33 | COc1ccc2c(c1)CCC(Cc1ccc(O)cc1)C2=O (configuration not stated) | 5 µM
34 | O=C1c2ccc(O)cc2CCC1Cc1ccc(-c2ccccc2)cc1 (configuration not stated) | 10 µM
35 | O=C1/C(=C/c2ccccc2-c2ccccc2)CCc2cc(O)ccc21 | 20 µM
36 | COc1ccc2c(c1)CC/C(=C\c1ccc(O)cc1)C2=O | 7 µM
37 | O=C1/C(=C/c2ccccc2Br)CCc2cc(O)ccc21 | 20 µM
38 | Nc1ccc(CC2CCc3cc(O)ccc3C2=O)cc1 (single isomer, unassigned; (-)) | 39 µM
39 | COc1ccc2c(c1)CCC(Cc1ccccc1C)C2=O (configuration not stated) | 20 µM
40 | O=C1c2ccc(O)cc2CCC1Cc1ccc(O)cc1 (configuration not stated) | 20 µM
41 | O=C1/C(=C/c2ccc(-c3ccccc3)cc2)CCc2cc(O)ccc21 | 50 µM
42 | O=C1/C(=C/c2ccc(O)cc2)CCc2cc(O)ccc21 | 9 µM
